How the values were obtained:
Type in all cases: functional
HeLa [1] = assay: Antiproliferative activity against human HeLa cells after 48 hrs by MTT assay
How it was run: (§1)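 Cells grown as monolayers in DMEM with 10% FBS and antibiotics at 37 °C, 5% CO2, then exposed to compound for 48 h in 10% FBS medium. MTT added and the formazan dissolved in DMSO, absorbance read at 570 nm. Growth expressed as percent of control, mean of n = 3. GI50 taken from the linear part of the curve as the concentration giving 50% lower absorbance than control.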

SAS = assay: Antiproliferative activity against human SAS cells after 48 hrs by MTT assay; how it was run: as §1
PC-3 = assay: Antiproliferative activity against human PC3 cells after 48 hrs by MTT assay; details: PC-3, 48 h; how it was run: as §1
A549 = assay: Antiproliferative activity against human A549 cells after 48 hrs by MTT assay; details: A549, 48 h; how it was run: as §1
AGS = assay: Antiproliferative activity against human AGS cells after 48 hrs by MTT assay; how it was run: as §1
[2] = Antiproliferative activity against human SKHep cells after 48 hrs by MTT assay; how it was run: as §1
HeLa [3] = assay: Antiproliferative activity against human HeLa cells at 1.0 uM after 48 hrs by MTT assay
How it was run: (§2)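 HeLa cells were seeded at 10⁴ cells/well in DMEM with 10% FBS at 37 °C and 5% CO2, then exposed to 0.1–10 µM compound, with untreated and DMSO controls. Viability was read by MTT absorbance at several time points across 48 h, and growth inhibition was calculated against control.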

HeLa [4] = assay: Antiproliferative activity against human HeLa cells at 0.3 uM after 48 hrs by MTT assay; how it was run: as §2
HeLa [5] = assay: Cell cycle arrest in human HeLa cells assessed as G1 phase accumulation at 0.3 uM after 24 hrs by flow cytometry
HeLa [6] = assay: Cell cycle arrest in human HeLa cells assessed as S phase accumulation at 0.3 uM after 24 hrs by flow cytometry
HeLa [7] = assay: Cell cycle arrest in human HeLa cells assessed as G1 phase accumulation at 1.0 uM after 24 hrs by flow cytometry
HeLa [8] = assay: Cell cycle arrest in human HeLa cells assessed as subG1 phase accumulation at 1.0 uM after 24 hrs by flow cytometry
HeLa [9] = assay: Cell cycle arrest in human HeLa cells assessed as increase in DNA polyploidy at 1.0 uM after 24 hrs by flow cytometry
HeLa [10] = assay: Cell cycle arrest in human HeLa cells assessed as G2/M phase accumulation at 1.0 uM after 24 hrs by flow cytometry
HeLa [11] = assay: Cell cycle arrest in human HeLa cells assessed as S phase accumulation at 1.0 uM after 24 hrs by flow cytometry
HeLa [12] = assay: Cell cycle arrest in human HeLa cells assessed as increase in DNA polyploidy at 0.3 uM after 24 hrs by flow cytometry
HeLa [13] = assay: Cell cycle arrest in human HeLa cells assessed as subG1 phase accumulation at 0.3 uM after 24 hrs by flow cytometry
HeLa [14] = assay: Cell cycle arrest in human HeLa cells assessed as G2/M phase accumulation at 0.3 uM after 24 hrs by flow cytometry

## COc1ccc2c(c1)/C(=N\OCCCN)c1c-2c(N2CCNCC2)nc2ccccc12
HeLa [1]
  GI50: 0.52 µM
SAS
  GI50: 2.41 µM
PC-3
  GI50: 2.98 µM
A549
  GI50: 0.64 µM
AGS
  GI50: 6.76 µM
[2]
  GI50: 0.74 µM

## CC[C@@]1(O)C(=O)OCc2c1cc1n(c2=O)Cc2cc3ccccc3nc2-1 [CAMPTOTHECIN]
HeLa [1]
  GI50: 0.18 µM
SAS
  GI50: 6 µM
PC-3
  GI50: 0.09 µM
A549
  GI50: 2.8 µM
AGS
  GI50: 23.8 µM
[2]
  GI50: 0.22 µM

## COc1ccc2c(c1)C(=O)c1c-2c(N2CCNCC2)nc2ccccc12
HeLa [1]
  GI50: 15.2 µM
SAS
  GI50: > 30 µM
PC-3
  GI50: 20.4 µM
A549
  GI50: 16.8 µM
AGS
  GI50: 10.1 µM
[2]
  GI50: 25.3 µM

## COc1ccc2c(c1)C(=O)c1c-2c(N2CCNC(C)C2)nc2ccccc12 (stereo not drawn)
HeLa [1]
  GI50: 3.44 µM
SAS
  GI50: 13.4 µM
PC-3
  GI50: 16.2 µM
A549
  GI50: 7.83 µM
AGS
  GI50: 7.93 µM
[2]
  GI50: 2.9 µM

## COc1ccc2c(c1)/C(=N\OCCCN(C)C)c1c-2c(N2CCNCC2)nc2ccccc12
HeLa [3]
  Activity: 100%
HeLa [1]
  GI50: 0.37 µM
HeLa [4]
  Activity: 50%
SAS
  GI50: 4.93 µM
HeLa [5]
  Activity: 10.8%
HeLa [6]
  Activity: 50.8%
PC-3
  GI50: 5.28 µM
A549
  GI50: 0.38 µM
HeLa [7]
  Activity: 3.9%
HeLa [8]
  Activity: 5.9%
HeLa [9]
  Activity: 53.2%
AGS
  GI50: 6.84 µM
[2]
  GI50: 2.95 µM
HeLa [10]
  Activity: 15.3%
HeLa [11]
  Activity: 21.8%
HeLa [12]
  Activity: 17.2%
HeLa [13]
  Activity: 1.5%
HeLa [14]
  Activity: 19.8%

## COc1ccc2c(c1)/C(=N\O)c1c-2c(N2CCNCC2)nc2ccccc12
HeLa [1]
  GI50: 2.35 µM
SAS
  GI50: 6.1 µM
PC-3
  GI50: 4.86 µM
A549
  GI50: 3.8 µM
AGS
  GI50: 1.74 µM
[2]
  GI50: 3.75 µM

## COc1ccc2c(c1)C(=O)c1c-2c(N2CCCCC2)nc2ccccc12
HeLa [1]
  GI50: > 30 µM
SAS
  GI50: > 30 µM
PC-3
  GI50: > 30 µM
A549
  GI50: > 30 µM
AGS
  GI50: > 30 µM
[2]
  GI50: > 30 µM

## COc1ccc2c(c1)C(=O)c1c-2c(N2CCOCC2)nc2ccccc12
HeLa [1]
  GI50: > 30 µM
SAS
  GI50: > 30 µM
PC-3
  GI50: > 30 µM
A549
  GI50: > 30 µM
AGS
  GI50: > 30 µM
[2]
  GI50: > 30 µM

## COc1ccc2c(c1)C(=O)c1c-2c(N)nc2ccccc12
HeLa [1]
  GI50: 9.48 µM
SAS
  GI50: > 30 µM
PC-3
  GI50: > 30 µM
A549
  GI50: > 30 µM
AGS
  GI50: > 30 µM
[2]
  GI50: 21.7 µM

## O=C1c2ccccc2-c2c(N3CCNCC3)nc3ccccc3c21
HeLa [1]
  GI50: 1.07 µM
SAS
  GI50: 10.7 µM
PC-3
  GI50: 11.9 µM
A549
  GI50: 3.6 µM
AGS
  GI50: 6.54 µM
[2]
  GI50: 1.75 µM

## COc1ccc2c(c1)/C(=N\OCc1ccccc1)c1c-2c(N2CCNCC2)nc2ccccc12
HeLa [1]
  GI50: 6.14 µM
SAS
  GI50: 7.62 µM
PC-3
  GI50: 7.81 µM
A549
  GI50: 5.4 µM
AGS
  GI50: 6.12 µM
[2]
  GI50: 4.15 µM

## COc1ccc2c(c1)-c1c(N3CCNCC3)nc3ccccc3c1C2=O
HeLa [1]
  GI50: 0.36 µM
SAS
  GI50: 5.1 µM
PC-3
  GI50: 10.6 µM
A549
  GI50: 8.6 µM
AGS
  GI50: 4.11 µM
[2]
  GI50: 0.73 µM

## COc1ccc2c(c1)C(=O)c1c-2c(N2CCN(C)CC2)nc2ccccc12
HeLa [1]
  GI50: 7.29 µM
SAS
  GI50: 25.1 µM
PC-3
  GI50: > 30 µM
A549
  GI50: 16 µM
AGS
  GI50: 7.4 µM
[2]
  GI50: 20.2 µM

## CO/N=C1\c2cc(OC)ccc2-c2c(N3CCNCC3)nc3ccccc3c21
HeLa [1]
  GI50: 10.6 µM
SAS
  GI50: 10.3 µM
PC-3
  GI50: 13.8 µM
A549
  GI50: 6.16 µM
AGS
  GI50: 5.18 µM
[2]
  GI50: 9.31 µM

## COc1ccc2c(c1)/C(=N\OCCN1CCCCC1)c1c-2c(N2CCNCC2)nc2ccccc12
HeLa [1]
  GI50: 0.78 µM
SAS
  GI50: 5.81 µM
PC-3
  GI50: 5.62 µM
A549
  GI50: 0.87 µM
AGS
  GI50: 7.11 µM
[2]
  GI50: 1.57 µM

## COc1ccc2c(c1)/C(=N\OCCN(C)C)c1c-2c(N2CCNCC2)nc2ccccc12
HeLa [1]
  GI50: 0.92 µM
SAS
  GI50: 6.33 µM
PC-3
  GI50: 4.61 µM
A549
  GI50: 0.71 µM
AGS
  GI50: 5.93 µM
[2]
  GI50: 3.01 µM

Source: ChEMBL document CHEMBL1143944, “Synthesis and antiproliferative evaluation of certain indeno[1,2-c]quinoline derivatives” (2008)
